Laboratory results published in ChEMBL document CHEMBL4765319, “Identification of a new series of flavopiridol-like structures as kinase inhibitors with high cytotoxic potency” (Eur J Med Chem, 2020).

Tests used:
[1] = tested on: SK-OV-3; assay: Antiproliferative activity against human SKOV3 cells assessed as reduction in cell viability incubated for 72 hrs by CellTiter-Blue fluorescence assay; conditions: SK-OV-3, 72 h
[2] = tested on: PC-3; assay: Antiproliferative activity against human PC-3 cells assessed as reduction in cell viability incubated for 72 hrs by CellTiter-Blue fluorescence assay; conditions: PC-3, 72 h
[3] = biological target: T1, Cyclin-dependent kinase 5/CDK5 activator 1 (Homo sapiens) (UniProt Q00535+Q15078); assay: Inhibition of human CDK5/p25 assessed as residual activity at 1 uM in presence of ATP by ADP-glo luminescent assay relative to control; format: protein-complex assay
T1 sequence (Q00535 whole entry): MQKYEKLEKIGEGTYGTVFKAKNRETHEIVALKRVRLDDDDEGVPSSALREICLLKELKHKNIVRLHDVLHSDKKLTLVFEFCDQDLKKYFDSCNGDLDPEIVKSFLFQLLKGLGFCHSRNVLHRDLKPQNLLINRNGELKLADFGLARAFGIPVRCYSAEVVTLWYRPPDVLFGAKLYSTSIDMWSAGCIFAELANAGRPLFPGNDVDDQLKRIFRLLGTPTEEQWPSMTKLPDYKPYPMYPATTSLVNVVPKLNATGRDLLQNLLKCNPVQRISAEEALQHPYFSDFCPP
T1 sequence (Q15078 99-307 partner limits assumed): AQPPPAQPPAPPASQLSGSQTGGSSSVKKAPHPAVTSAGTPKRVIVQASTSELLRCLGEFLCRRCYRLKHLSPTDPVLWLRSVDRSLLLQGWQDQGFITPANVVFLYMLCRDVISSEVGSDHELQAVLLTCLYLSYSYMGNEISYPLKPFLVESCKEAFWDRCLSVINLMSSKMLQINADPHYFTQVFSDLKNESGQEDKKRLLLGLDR
Outline: (§1)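 Human kinases assayed by ADP-Glo luminescence with 10 μM ATP, compound at 10 or 1 μM. Activity is expressed as % of maximal activity relative to a DMSO control, mean n = 2.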

[4] = species on record: Sus scrofa; assay: Inhibition of porcine CK1delta/epsilon assessed as residual activity at 10 uM in presence of ATP by ADP-glo luminescent assay relative to control
[5] = tested on: Plasmodium falciparum; assay: Inhibition of Plasmodium falciparum GSK3 assessed as residual activity at 1 uM in presence of ATP by ADP-glo luminescent assay relative to control
Outline: (§2)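 Recombinant P. falciparum GSK3, bacterially expressed, in buffer A (10 mM MgCl2, 1 mM EGTA, 1 mM DTT, 25 mM Tris-HCl pH 7.5, 50 μg/ml heparin). Substrate 0.010 μg/μl GS-1 peptide, 10 μM ATP, ADP-Glo luminescence. Compound at 10 or 1 μM; % residual activity vs DMSO control, mean n = 2.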

[6] = tested on: HCT-116; assay: Antiproliferative activity against human HCT-116 cells assessed as reduction in cell viability incubated for 72 hrs by CellTiter-Blue fluorescence assay; conditions: HCT-116, 72 h
[7] = biological target: T2, Glycogen synthase kinase-3 beta (Homo sapiens, UniProt P49841); assay: Inhibition of human GSK3beta assessed as residual activity at 1 uM in presence of ATP by ADP-glo luminescent assay relative to control
Outline: as §1
Target sequence in this assay (P49841 whole entry, looked up): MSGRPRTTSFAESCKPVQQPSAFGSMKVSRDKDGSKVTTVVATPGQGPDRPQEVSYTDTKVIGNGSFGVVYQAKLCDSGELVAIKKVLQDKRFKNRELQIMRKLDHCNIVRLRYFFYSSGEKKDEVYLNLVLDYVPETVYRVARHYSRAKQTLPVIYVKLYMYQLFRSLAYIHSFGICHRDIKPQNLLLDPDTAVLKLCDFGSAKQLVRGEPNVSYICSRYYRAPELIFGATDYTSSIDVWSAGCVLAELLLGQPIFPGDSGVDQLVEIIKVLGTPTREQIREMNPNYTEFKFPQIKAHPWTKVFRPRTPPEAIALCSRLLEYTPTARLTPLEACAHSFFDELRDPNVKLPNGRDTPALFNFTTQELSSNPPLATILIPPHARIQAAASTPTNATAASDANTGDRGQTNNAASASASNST

[8] = biological target: T1, Cyclin-dependent kinase 5/CDK5 activator 1 (Homo sapiens); assay: Inhibition of human CDK5/p25 assessed as residual activity at 10 uM in presence of ATP by ADP-glo luminescent assay relative to control; format: protein-complex assay
Outline: as §1

[9] = species on record: Sus scrofa; assay: Inhibition of porcine GSK3alpha/beta assessed as residual activity at 1 uM in presence of ATP by ADP-glo luminescent assay relative to control
Outline: (§3)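 Porcine brain GSK3α/β, native and affinity-purified. Assayed by ADP-Glo luminescence with 10 μM ATP and 0.010 μg/μl GS-1 peptide substrate. Buffer A: 10 mM MgCl2, 1 mM EGTA, 1 mM DTT, 25 mM Tris-HCl pH 7.5, 50 μg/ml heparin. Compound tested at 10 or 1 μM. Result is % of maximal activity versus DMSO control, mean of n = 2.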

[10] = biological target: Cyclin-dependent kinase 5/CDK5 activator 1 (Homo sapiens, UniProt Q00535); assay: Inhibition of human CDK5/p25 in presence of ATP by ADP-glo luminescent assay; format: protein-complex assay
Sequence of Cyclin-dependent kinase 5/CDK5 activator 1 (Q00535 whole entry): as the sequence (Q00535 whole entry) above
Sequence of Cyclin-dependent kinase 5/CDK5 activator 1 (Q15078 whole entry, further chain): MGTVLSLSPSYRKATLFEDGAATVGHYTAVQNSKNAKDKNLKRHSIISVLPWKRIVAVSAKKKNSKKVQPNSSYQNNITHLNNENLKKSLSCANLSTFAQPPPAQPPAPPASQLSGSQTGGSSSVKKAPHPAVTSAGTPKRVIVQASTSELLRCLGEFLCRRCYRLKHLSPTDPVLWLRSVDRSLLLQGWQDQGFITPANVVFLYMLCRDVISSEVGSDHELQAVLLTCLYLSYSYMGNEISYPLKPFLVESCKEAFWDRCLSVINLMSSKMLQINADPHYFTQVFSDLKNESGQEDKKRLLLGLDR
Outline: (§4)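 Human kinases tested over roughly 0.0003–10 μM by ADP-Glo luminescence with 10 μM ATP, in duplicate. IC50 is taken from dose-response curves.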

[11] = biological target: T3, CDK9/cyclin T1 (Homo sapiens) (UniProt O60563+P50750); assay: Inhibition of human CDK9/cyclin T assessed as residual activity at 1 uM in presence of ATP by ADP-glo luminescent assay relative to control; format: protein-complex assay
Outline: as §1

[12] = biological target: CDK9/cyclin T1 (Homo sapiens, UniProt P50750); assay: Inhibition of human CDK9/cyclin T in presence of ATP by ADP-glo luminescent assay; format: protein-complex assay
Sequence of CDK9/cyclin T1 (O60563 whole entry): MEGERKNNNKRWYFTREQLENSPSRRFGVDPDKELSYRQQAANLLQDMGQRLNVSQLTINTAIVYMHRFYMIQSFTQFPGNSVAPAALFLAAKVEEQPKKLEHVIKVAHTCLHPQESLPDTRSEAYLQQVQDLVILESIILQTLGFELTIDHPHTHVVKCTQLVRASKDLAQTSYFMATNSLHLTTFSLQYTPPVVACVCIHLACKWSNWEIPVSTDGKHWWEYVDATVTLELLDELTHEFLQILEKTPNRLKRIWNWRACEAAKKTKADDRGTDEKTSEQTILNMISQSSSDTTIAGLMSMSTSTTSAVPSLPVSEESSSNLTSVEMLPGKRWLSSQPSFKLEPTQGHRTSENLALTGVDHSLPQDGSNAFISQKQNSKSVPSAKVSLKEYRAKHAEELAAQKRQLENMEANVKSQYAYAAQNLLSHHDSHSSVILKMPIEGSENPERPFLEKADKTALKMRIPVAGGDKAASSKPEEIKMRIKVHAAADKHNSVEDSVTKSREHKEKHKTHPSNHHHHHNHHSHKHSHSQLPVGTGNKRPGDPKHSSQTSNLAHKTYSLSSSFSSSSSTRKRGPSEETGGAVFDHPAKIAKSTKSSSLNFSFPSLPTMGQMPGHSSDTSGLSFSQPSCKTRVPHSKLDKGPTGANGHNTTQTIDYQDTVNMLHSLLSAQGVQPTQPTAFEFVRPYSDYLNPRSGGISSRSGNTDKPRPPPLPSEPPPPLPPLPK
Sequence of CDK9/cyclin T1 (P50750 whole entry): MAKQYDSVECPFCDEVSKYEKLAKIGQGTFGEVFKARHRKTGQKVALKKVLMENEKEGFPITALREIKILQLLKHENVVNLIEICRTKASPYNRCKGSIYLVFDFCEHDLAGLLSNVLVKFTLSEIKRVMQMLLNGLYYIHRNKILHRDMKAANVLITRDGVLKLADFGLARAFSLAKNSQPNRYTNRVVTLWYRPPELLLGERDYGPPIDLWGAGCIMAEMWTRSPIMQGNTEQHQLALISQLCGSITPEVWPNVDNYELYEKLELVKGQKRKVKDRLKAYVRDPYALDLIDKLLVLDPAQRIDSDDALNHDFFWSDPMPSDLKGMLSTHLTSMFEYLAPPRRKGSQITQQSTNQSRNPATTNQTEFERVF
Outline: as §4

[13] = tested on: Plasmodium falciparum; assay: Inhibition of Plasmodium falciparum GSK3 assessed as residual activity at 10 uM in presence of ATP by ADP-glo luminescent assay relative to control
Outline: as §2

[14] = species on record: Sus scrofa; assay: Inhibition of porcine GSK3alpha/beta assessed as residual activity at 10 uM in presence of ATP by ADP-glo luminescent assay relative to control
Outline: as §3

[15] = tested on: K562; assay: Antiproliferative activity against human K562 cells assessed as reduction in cell viability incubated for 72 hrs by CellTiter-Blue resazurin fluorescence assay; conditions: K562, 72 h
[16] = tested on: MIA PaCa-2; assay: Antiproliferative activity against human MIA PaCa-2 cells assessed as reduction in cell viability incubated for 72 hrs by CellTiter-Blue fluorescence assay; conditions: MIA PaCa-2, 72 h
[17] = biological target: CDK2/Cyclin A2 (Homo sapiens, UniProt P24941); assay: Inhibition of human CDK2/cyclin A in presence of ATP by ADP-glo luminescent assay; format: protein-complex assay
Outline: as §4

[18] = biological target: T2, Glycogen synthase kinase-3 beta; assay: Inhibition of human GSK3beta in presence of ATP by ADP-glo luminescent assay
Outline: as §4
Target sequence in this assay (P49841 whole entry): as the sequence (P49841 whole entry, looked up) above

[19] = biological target: T3, CDK9/cyclin T1 (Homo sapiens); assay: Inhibition of human CDK9/cyclin T assessed as residual activity at 10 uM in presence of ATP by ADP-glo luminescent assay relative to control; format: protein-complex assay
Outline: as §1

[20] = biological target: T4, CDK2/Cyclin A2 (Homo sapiens) (UniProt P24941+P20248); assay: Inhibition of human CDK2/cyclin A assessed as residual activity at 10 uM in presence of ATP by ADP-glo luminescent assay relative to control; format: protein-complex assay
Outline: as §1

[21] = biological target: T4, CDK2/Cyclin A2 (Homo sapiens); assay: Inhibition of human CDK2/cyclin A assessed as residual activity at 1 uM in presence of ATP by ADP-glo luminescent assay relative to control; format: protein-complex assay
Outline: as §1

[22] = tested on: NCI-N87; assay: Antiproliferative activity against human NCI-N87 cells assessed as reduction in cell viability incubated for 72 hrs by CellTiter-Blue fluorescence assay; conditions: NCI-N87, 72 h
[23] = biological target: T2, Glycogen synthase kinase-3 beta; assay: Inhibition of human GSK3beta assessed as residual activity at 10 uM in presence of ATP by ADP-glo luminescent assay relative to control
Outline: as §1
Target sequence in this assay (P49841 whole entry, looked up): as above

[24] = species on record: Sus scrofa; assay: Inhibition of porcine CK1delta/epsilon assessed as residual activity at 1 uM in presence of ATP by ADP-glo luminescent assay relative to control
[25] = tested on: Leishmania major; assay: Inhibition of Leishmania major CK1 assessed as residual activity at 10 uM in presence of ATP by ADP-glo luminescent assay relative to control
[26] = tested on: SK-BR-3; assay: Antiproliferative activity against human SK-BR-3 cells assessed as reduction in cell viability incubated for 72 hrs by CellTiter-Blue fluorescence assay; conditions: SK-BR-3, 72 h
[27] = tested on: Leishmania major; assay: Inhibition of Leishmania major CK1 assessed as residual activity at 1 uM in presence of ATP by ADP-glo luminescent assay relative to control

## COC(=O)[C@@H](CSc1ccc(-c2cc(=O)c3c(O)cc(O)c(C4=CCN(C)CC4)c3o2)cc1)NC(=O)OC(C)(C)C
[1]
  IC50: 7790 nM

## CC(=O)N[C@H](CSc1ccc(-c2cc(=O)c3c(O)cc(O)c(C4=CCN(C)CC4)c3o2)cc1)C(=O)O
[1]
  IC50: > 10000 nM

## CN1CC=C(c2c(O)cc(O)c3c(=O)cc(-c4ccc(SCCC(=O)NOC5CCCCO5)cc4)oc23)CC1 (configuration not stated)
[1]
  IC50: 6850 nM

## CN1CC=C(c2c(O)cc(O)c3c(=O)cc(-c4ccc(Sc5nc(-c6ccccc6)c[nH]5)cc4)oc23)CC1
[2]
  IC50: 243 nM
[3]
  Activity: 10%
[4]
  Activity: 43%
[1]
  IC50: 295 nM
[5]
  Activity: > 100%
[6]
  IC50: 173 nM
[7]
  Activity: 25%
[8]
  Activity: 5%
[9]
  Activity: 53%
[10]
  IC50: 195 nM
[11]
  Activity: 2%
[12]
  IC50: 9 nM
[13]
  Activity: > 100%
[14]
  Activity: 11%
[15]
  IC50: 300 nM
[16]
  IC50: 448 nM
[17]
  IC50: 469 nM
[18]
  IC50: 356 nM
[19]
  Activity: 0%
[20]
  Activity: 14%
[21]
  Activity: 33%
[22]
  IC50: 4800 nM
[23]
  Activity: 6%
[24]
  Activity: 78%
[25]
  Activity: 54%
[26]
  IC50: 352 nM
[27]
  Activity: 88%

## CN1CC=C(c2c(O)cc(O)c3c(=O)cc(-c4ccc(Sc5nc6ccccc6o5)cc4)oc23)CC1
[1]
  IC50: 2000 nM

## CN1CC=C(c2c(O)cc(O)c3c(=O)cc(-c4ccc(S[C@@H]5O[C@@H](CO)C(O)C(O)[C@@H]5O)cc4)oc23)CC1 (single isomer, unassigned)
[1]
  IC50: > 10000 nM

## CN1CC=C(c2c(O)cc(O)c3c(=O)cc(-c4ccc(Sc5ccc(C(=O)NO)cn5)cc4)oc23)CC1
[1]
  IC50: > 10000 nM

## CN1CC=C(c2c(O)cc(O)c3c(=O)cc(-c4ccc(Sc5ccc(C(=O)O)cn5)cc4)oc23)CC1
[1]
  IC50: > 10000 nM

## COC(=O)[C@H](CO)NC(=O)[C@H](CSc1ccc(-c2cc(=O)c3c(O)cc(O)c(C4=CCN(C)CC4)c3o2)cc1)NC(=O)OCc1ccccc1
[1]
  IC50: 4300 nM

## CC(=O)OC[C@@H]1O[C@@H](Sc2ccc(-c3cc(=O)c4c(O)cc(O)c(C5=CCN(C)CC5)c4o3)c(Cl)c2)[C@@H](OC(C)=O)C(OC(C)=O)C1OC(C)=O (single isomer, unassigned)
[1]
  IC50: 2330 nM

## COc1ccc2[nH]c(Sc3ccc(-c4cc(=O)c5c(O)cc(O)c(C6=CCN(C)CC6)c5o4)cc3)nc2c1
[1]
  IC50: 1200 nM
